Reference: ChEMBL document CHEMBL2062401, “New pyrimido[5,4-e]pyrrolo[1,2-c]pyrimidines: synthesis, 2D-QSAR, anti-inflammatory, analgesic and ulcerogenicity studies” (Eur J Med Chem, 2012)

Tests used:
Rattus norvegicus [1] = experiment: Antiinflammatory activity in Wistar albino rat assessed as inhibition of carrageenan-induced paw edema at 0.029 mmol/kg, po dosed 1 hr before carrageenan challenge measured 4 hrs post carrageenan-induced inflammation
Mus musculus [2] = experiment: Analgesic activity in Swiss albino mouse assessed as inhibition of acetic acid-induced writhing at 0.029 mmol/kg. po dosed 1 hr before acetic acid challenge and measured during 30 mins post acetic acid challenge relative to indomethacin; assay type: functional; conditions: read-out: INH
Method in brief: (§1)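 Swiss albino mice of either sex, 18–22 g, six per group. Oral suspension at 0.029 mmol/kg given 1 h before 0.3 ml of 1% acetic acid i.p. Contractions counted for 30 min, starting 5 min after injection. % protection = (n − n')/n × 100 against control writhing. Potency% = % inhibition of test / % inhibition of indomethacin × 100. Mean ± SEM, ANOVA with post hoc test.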

Rattus norvegicus [3] = experiment: Antiinflammatory activity in Wistar albino rat assessed as inhibition of carrageenan-induced paw edema at 0.029 mmol/kg, po dosed 1 hr before carrageenan challenge measured 1 hr post carrageenan-induced inflammation; assay type: functional
Method in brief: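 Wistar albino rats of both sexes, 120–150 g, six per group, food withdrawn the day before. Given orally 0.029 mmol/kg in saline with a few drops of Tween 80, by stomach tube, 1 h before subplantar s.c. carrageenan (0.1 ml of 1%) into the right hind paw. Paw thickness measured at 1, 2, 3 and 4 h against baseline. % inhibition = 100 × (1 − Vt/Vc).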

Rattus norvegicus [4] = experiment: Antiinflammatory activity in Wistar albino rat assessed as inhibition of carrageenan-induced paw edema at 0.029 mmol/kg, po dosed 1 hr before carrageenan challenge measured 2 hrs post carrageenan-induced inflammation
Rattus norvegicus [5] = experiment: Antiinflammatory activity in Wistar albino rat assessed as inhibition of carrageenan-induced paw edema at 0.029 mmol/kg, po dosed 1 hr before carrageenan challenge measured 3 hrs post carrageenan-induced inflammation
Mus musculus [6] = experiment: Analgesic activity in Swiss albino mouse assessed as inhibition of acetic acid-induced writhing at 0.029 mmol/kg. po dosed 1 hr before acetic acid challenge and measured during 30 mins post acetic acid challenge; assay type: functional
Method in brief: as §1

[7] = Lipophilicity, log P of the compound; assay type: physicochemical; conditions: octanol/water
Rattus norvegicus [8] = experiment: Gastrointestinal toxicity in Wistar albino rat assessed as incidence of stomach ulceration at 0.029 mmol/kg, po; assay type: organism-based; conditions: in vivo
Method in brief: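 Rats given single oral dose suspended in saline with few drops Tween 80 (groups of 6); killed under deep ether anaesthesia 5 h after treatment; stomach opened along greater curvature and examined for lesions or bleeding; ulceration expressed as number of rats affected per group.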

Rattus norvegicus [9] = experiment: Gastrointestinal toxicity in Wistar albino rat assessed as stomach ulcer index at 0.029 mmol/kg, po followed by another two compound doses in second and third days measured on fourth day post dose by acute ulcerogenicity study; assay type: organism-based; conditions: in vivo
Method in brief: (§2)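 Adult Wistar rats of both sexes, 120–150 g, groups of 6, fasted 20 h; oral dose suspended in 1% Tween (vehicle group 1% Tween); fasted 2 h, fed 2 h, fasted 20 h; further doses on days 2 and 3. Scored: % incidence/10, mean ulcers per rat, mean severity score; ulcer index = sum of the three.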

Rattus norvegicus [10] = experiment: Gastrointestinal toxicity in Wistar albino rat assessed as incidence of stomach ulceration at 0.029 mmol/kg, po followed by another two compound doses in second and third days measured on fourth day post dose by acute ulcerogenicity study; assay type: organism-based; conditions: in vivo
Method in brief: as §2

| Structure (SMILES) | inhibition in vivo at 29 µmol/kg (Rattus norvegicus [1]) | writhing inhibition relative to indomethacin (potency %) at 29 µmol/kg (Mus musculus [2]) | inhibition in vivo at 29 µmol/kg (Rattus norvegicus [3]) | inhibition in vivo at 29 µmol/kg (Rattus norvegicus [4]) | inhibition in vivo at 29 µmol/kg (Rattus norvegicus [5]) | inhibition in vivo at 29 µmol/kg (Mus musculus [6]) | logP [7] | Activity (Rattus norvegicus [8]) | UI (Rattus norvegicus [9]) | Activity (Rattus norvegicus [10]) |
| --- | --- | --- | --- | --- | --- | --- | --- | --- | --- | --- |
| CCOC(=O)c1nc2c(c(=O)[nH]1)C1CCCN1C(=O)N2c1ccccc1 (centres undefined) | 66% | 44.5% | 71% | 67% | 68% | 29.4% | 2.02 | Non-toxic |  |  |
| O=C(O)c1nc2c(c(=O)[nH]1)C1CCCN1C(=O)N2c1ccccc1 (centres undefined) | 72% | 97.8% | 68% | 56% | 66% | 64.7% | 0.661 | Toxic |  |  |
| C/C(=N\NC(=O)c1nc2c(c(=O)[nH]1)C1CCCN1C(=O)N2c1ccccc1)c1ccc(Cl)cc1 (centres undefined) | 57% | 94% | 43% | 50% | 51% | 62.1% | 3.29 | Toxic |  |  |
| Cc1ccc(-c2cc(C(F)(F)F)nn2-c2ccc(S(N)(=O)=O)cc2)cc1 [CELECOXIB] | 48% |  | 54% | 34% | 47% |  |  | Toxic | 11.13 | 6.66% |
| COc1ccc(/C=N/NC(=O)c2nc3c(c(=O)[nH]2)C2CCCN2C(=O)N3c2ccccc2)cc1 (centres undefined) | 47% | 109% | 51% | 21% | 44% | 71.8% | 2.76 | Non-toxic |  |  |
| NNC(=O)c1nc2c(c(=O)[nH]1)C1CCCN1C(=O)N2c1ccccc1 (centres undefined) | 56% | 48.7% | 56% | 45% | 50% | 32.2% | -0.487 | Toxic |  |  |
| O=C(NN=C(c1ccccc1)c1ccccc1)c1nc2c(c(=O)[nH]1)C1CCCN1C(=O)N2c1ccccc1 (centres undefined) | 53% | 124% | 44% | 51% | 51% | 81.9% | 5.52 | Non-toxic |  |  |
| CCOC(=O)C/C(C)=N/NC(=O)c1nc2c(c(=O)[nH]1)C1CCCN1C(=O)N2c1ccccc1 (centres undefined) | 52% | 1.77% | 45% | 41% | 47% | 1.17% | 1.28 | Non-toxic |  |  |
| COc1ccc2c(c1)c(CC(=O)O)c(C)n2C(=O)c1ccc(Cl)cc1 [INDOMETHACIN] | 51% |  | 57% | 39% | 47% | 66.1% |  | Toxic | 14.73 | 10% |
| Cc1cc(C)n(C(=O)c2nc3c(c(=O)[nH]2)C2CCCN2C(=O)N3c2ccccc2)n1 (centres undefined) | 67% | 94% | 58% | 57% | 65% | 62.1% | 1.46 | Non-toxic |  |  |
